The results in this text go back to ChEMBL document CHEMBL1130261, “Identification of novel farnesyl protein transferase inhibitors using three-dimensional database searching methods” (J Med Chem, 1997).

Common to all, as to type: protein-complex assay
Experiment [1] concerns the target Protein farnesyl/geranylgeranyl transferase (Homo sapiens) (UniProt P49354+P49356+P53609). In words: Selectivity was expressed as the ratio of the Geranylgeranyl transferase type I to FPT inhibitory activities (IC50).
Experiment [2] deals with T1, Protein farnesyltransferase (Homo sapiens, UniProt P49354+P49356). In words: Inhibitory activity against farnesyltransferase (FPT) (20 ug/mL). In a few lines:
(§1)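 Primary scintillation proximity assay (SPA) following the kit protocol, with a biotinylated substrate peptide bearing the K-Ras carboxy-terminal sequence.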

The target in experiment [3] is Geranylgeranyl transferase type I (Homo sapiens, UniProt P49354+P53609). In words: Inhibitory activity against Geranylgeranyl transferase type I.
The target of experiment [4] is T1, Protein farnesyltransferase. In words: Inhibitory activity against recombinant human farnesyltransferase.
For experiment [5] the target is unchanged. In words: Inhibition of farnesyltransferase (FTP) at 20 ug/mL. In outline:
as §1

Experiment [6] has the same target. The experiment in a line: Inhibition of Farnesyltransferase (FPT) in FPT Ras/TCA assay. In a few lines: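 Secondary FPT assay measuring transfer of [³H]farnesyl from [³H]farnesyl pyrophosphate to His₆-H-Ras-CVLS. Labelled protein was collected by TCA precipitation. IC50 values were obtained from this Ras/TCA format.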
For experiment [7] the target is unchanged. In words: Inhibition of Farnesyltransferase.

For orientation: inhibition means the share of the control response that was lost under treatment. A low value points to a response near the control. In general, IC50 refers to the concentration that inhibits the measured activity by half. In the case of `Clc1sccc1CO[C@@H]1c2c(ccc3c2CCCC3)S[C@@H]1Cn1ccnc1`, in experiment [1], the Selectivity ratio was found to be 84. In addition, the inhibition in experiment [2] came out at 90%. The IC50 is 16.8 µM in experiment [3] and 0.2 µM in experiment [4].

In the case of `Clc1ccc2c(c1)S[C@H](Cn1ccnc1)[C@@H]2OCc1cccnc1Cl`, the Selectivity ratio in experiment [1] was 2.5. For the same molecule, the IC50 in experiment [3] is 3.3 µM; in experiment [4] it was 1.3 µM. This molecule gave an inhibition in experiment [5] of 95%.

In experiment [2], `Fc1ccc2c(c1)[C@@H](OCc1c(F)cccc1Cl)[C@@H](Cn1ccnc1)S2` displayed an inhibition of 94%. The half-maximal inhibitory concentration (IC50) in experiment [4] was found to be 2.3 µM.

`Clc1cc(Cl)c2c(c1)[C@@H](OCc1ccsc1Cl)[C@@H](Cn1ccnc1)S2`: the Selectivity ratio in experiment [1] was 10.1. In addition, in experiment [2], the inhibition amounted to 86%. For the same molecule, the concentration for half-maximal inhibition (IC50) was determined as 16.2 µM in experiment [3] and 1.6 µM in experiment [4].

For `Clc1ccc2c(c1)S[C@H](Cn1ccnc1)[C@@H]2OCc1c(Cl)sc2ccccc12`, the Selectivity ratio in experiment [1] worked out at 19. Also, in experiment [2], the inhibition was found to be 68%. The IC50 is 38 µM in experiment [3] and 2 µM in experiment [4].

For the molecule `Clc1ccc2c(c1)S[C@H](Cn1ccnc1)[C@@H]2OCc1ccc(Cl)c(Cl)c1`, the Selectivity ratio in experiment [1] came to 10.8. The inhibition in experiment [2] is 95%. For the same molecule, the IC50 in experiment [3] is 12.9 µM; in experiment [4], 1.2 µM.

Turning to `Clc1sccc1CO[C@@H]1c2cc3c(cc2S[C@@H]1Cn1ccnc1)CCCC3`, the inhibition in experiment [2] is 61%. For the same molecule, in experiment [4], the IC50 was determined as 10.8 µM.

As for `Clc1ccc2c(c1)S[C@H](Cn1ccnc1)[C@@H]2OCc1cnc2cc3c(cc2c1Cl)OCO3`, the Selectivity ratio in experiment [1] worked out at 0.6. In experiment [2], this molecule registered an inhibition of 69%. The IC50 in experiment [6] is 3.1 µM; in experiment [3], 1.4 µM; in experiment [4] it was 2.5 µM.

Regarding `Clc1ccc2c(c1)C(OCc1ccsc1Cl)C(Cn1ccnc1)S2` (stereo unspecified), the inhibition in experiment [2] was found to be 92%. The 50% inhibitory concentration (IC50) in experiment [4] stood at 2.5 µM.

In turn, `Clc1ccc2c(c1)S[C@H](Cn1ccnc1)[C@@H]2OCc1c(Cl)ccc2c1OCO2` came in with an inhibition in experiment [2] of 80%. In experiment [4], the IC50 worked out at 3.2 µM.

For the molecule `Clc1sccc1CO[C@@H]1c2ccccc2S[C@@H]1Cn1ccnc1`, the Selectivity ratio in experiment [1] came to 42.5. This molecule also showed an inhibition in experiment [2] of 94%. Moreover, the IC50 was 46.8 µM in experiment [3] and 1.1 µM in experiment [4].

Take `Clc1ccc(COC2c3c(Cl)cc(Cl)cc3SC2Cn2ccnc2)cc1` (stereo unspecified): the Selectivity ratio in experiment [1] is 13.4. Also, in experiment [2], the inhibition was determined as 83%. For the same molecule, the IC50 is 18.8 µM in experiment [3] and 1.4 µM in experiment [4].

Consider `Clc1ccc2c(c1)S[C@H](Cn1ccnc1)[C@@H]2OCc1ccsc1Cl`, for which the inhibition in experiment [2] was determined as 96%. Moreover, the IC50 in experiment [4] was determined as 2.3 µM.

In experiment [2], `Cc1onc(-c2ccccc2)c1CO[C@@H]1c2ccc(Cl)cc2S[C@@H]1Cn1ccnc1` registered an inhibition of 90%. Further, in experiment [4], the half-inhibitory concentration (IC50) was found to be 2.5 µM.

For `Fc1ccc2c(c1)[C@@H](OCc1ccsc1Cl)[C@@H](Cn1ccnc1)S2`, the Selectivity ratio in experiment [1] amounted to 18.9. This molecule came in with an inhibition in experiment [2] of 95%. Besides, the values for the IC50 in experiment [3] and in experiment [4] were 34.1 µM and 1.8 µM, respectively.

In the case of `Clc1cc2c(cc1Cl)C(OCc1ccsc1Cl)C(Cn1ccnc1)S2` (stereo unspecified), the Selectivity ratio in experiment [1] is 2.1. Further, in experiment [2], the inhibition is 93%. For the same molecule, the IC50 came out at 2.9 µM in experiment [3] and 1.4 µM in experiment [4].

`Clc1ccc2c(c1)S[C@H](Cn1ccnc1)[C@@H]2OCc1cscn1` gave an inhibition in experiment [2] of 90%. In addition, in experiment [4], the half-maximal inhibitory concentration (IC50) turned out to be 10.7 µM.

On to `FC(F)(F)c1ccc2c(c1)S[C@H](Cn1ccnc1)[C@@H]2OCc1ccsc1Cl`, for which the inhibition in experiment [2] amounted to 75%. Besides, in experiment [4], the IC50 was 10.7 µM.

Take `Clc1cccc2c1[C@@H](OCc1ccsc1Cl)[C@@H](Cn1ccnc1)S2`: in experiment [1], the Selectivity ratio is 28.1. This molecule also registered an inhibition in experiment [2] of 89%. The figures for the IC50 in experiment [3] and in experiment [4] were 36.5 µM and 1.3 µM, respectively.

In the case of `Clc1ccc(COC2c3ccc(Cl)cc3SC2Cn2ccnc2)c(Cl)c1` (stereo unspecified), the inhibition in experiment [2] was 75%. Also, the 50% inhibitory concentration (IC50) in experiment [4] is 5.4 µM.

As for `Fc1ccc2c(c1)[C@@H](OCc1ccc(Cl)c(Cl)c1)[C@@H](Cn1ccnc1)S2`, in experiment [1], the Selectivity ratio worked out at 14. This molecule yielded an inhibition in experiment [2] of 96%. Besides, the IC50 in experiment [3] was 9.8 µM; in experiment [4], 0.7 µM.

Turning to `Clc1ccc2c(c1)C(OCc1c(Cl)cccc1Cl)C(Cn1ccnc1)S2` (stereo unspecified), the inhibition in experiment [2] was 85%. Also, the IC50 in experiment [4] was 5.3 µM.

`Clc1ccc(COC2c3c(Cl)cc(Cl)cc3SC2Cn2ccnc2)c(Cl)c1` (stereo unspecified) yielded an inhibition in experiment [2] of 60%. In addition, in experiment [4], the 50% inhibitory concentration (IC50) came out at 12.3 µM.

On to `Clc1ccc(COC2c3cc(Cl)ccc3SC2Cn2ccnc2)c(Cl)c1` (stereo unspecified), for which the Selectivity ratio in experiment [1] was determined as 3.5. Besides, in experiment [2], the inhibition was determined as 99%. Further, the half-inhibitory concentration (IC50) stood at 0.7 µM in experiment [3] and 0.2 µM in experiment [4].

Turning to `Clc1sccc1CO[C@@H]1c2cc(Br)ccc2S[C@@H]1Cn1ccnc1`, the Selectivity ratio in experiment [1] was found to be 12.9. In addition, the inhibition in experiment [2] was 88%. For the same molecule, the IC50 in experiment [3] stood at 14.2 µM; in experiment [4], 1.1 µM.

For the molecule `C=CCO[C@@H]1c2ccc(Cl)cc2S[C@@H]1Cn1ccnc1`, the inhibition in experiment [2] came to 88%. The IC50 in experiment [4] is 8.5 µM.

For `Cc1cccc2c1[C@@H](O)[C@@H](Cn1ccnc1)S2`, the inhibition in experiment [2] turned out to be 14%. Besides, the IC50 in experiment [4] stood at 266 µM.

Regarding `Clc1ccc2c(c1)S[C@H](Cn1ccnc1)[C@@H]2OCc1ccc(Cl)s1`, in experiment [1], the Selectivity ratio worked out at 2.5. Moreover, the inhibition in experiment [2] turned out to be 88%. Besides, the figures for the IC50 in experiment [3] and in experiment [4] were 5 µM and 2 µM, respectively.

As to `Fc1ccc2c(c1)S[C@H](Cn1ccnc1)[C@@H]2OCc1ccsc1`, in experiment [2], the inhibition stood at 91%. The IC50 in experiment [4] was determined as 13.6 µM.

With `Clc1ccc(COC2c3c(Cl)cccc3SC2Cn2ccnc2)cc1` (stereo unspecified), the 50% inhibitory concentration (IC50) was 16 µM in experiment [7] and 1.3 µM in experiment [4]. In addition, the inhibition in experiment [2] turned out to be 95%.

For the molecule `Clc1ccc2c(c1)S[C@H](Cn1ccnc1)[C@@H]2OCc1ccsc1`, in experiment [2], the inhibition stood at 95%. Also, the IC50 in experiment [4] turned out to be 16 µM.

In the case of `Fc1ccc2c(c1)[C@@H](OCc1ccc(Cl)cc1Cl)[C@@H](Cn1ccnc1)S2`, the Selectivity ratio in experiment [1] is 26.1. Also, the inhibition in experiment [2] was found to be 91%. Also, the IC50 in experiment [3] is 18.3 µM; in experiment [4], 0.7 µM.

For `Clc1sccc1CO[C@@H]1c2ccc3ccccc3c2S[C@@H]1Cn1ccnc1`, in experiment [1], the Selectivity ratio was found to be 10. Besides, the inhibition in experiment [2] was 76%. Further, the IC50 in experiment [3] was determined as 15 µM; in experiment [4] it was 1.5 µM.

As for `Fc1cccc(Cl)c1CO[C@@H]1c2ccc(Cl)cc2S[C@@H]1Cn1ccnc1`, the inhibition in experiment [2] turned out to be 92%. For the same molecule, in experiment [4], the half-maximal inhibitory concentration (IC50) is 4.4 µM.

In turn, `CC(=O)N1CCN(c2nc(CO[C@@H]3c4cc(C(C)(C)C)ccc4S[C@@H]3Cn3ccnc3)ns2)CC1` displayed an inhibition in experiment [2] of 86%. For the same molecule, in experiment [3], the IC50 was > 39 µM.
